Columns and labels:
[1] = melting temperature; fluorescence melt of hairpins on a sequencing array, two-state fit, raised by 9.35 °C to match UV melts; settings: sodium 0.088 M
Method in brief: (§1)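 To match UV melts, fitted temperatures were raised by 9.35 °C. These fits were bootstrapped two-state models that gave melting temperature and folding enthalpy, combined by inverse variance over four replicates. The input was normalised Cy3 fluorescence of library hairpins with annealed Cy3 and quencher oligos on a sequenced MiSeq flow cell, imaged in 50 mM Na-HEPES pH 8.0, 25 mM NaCl in 2.5 °C steps up to 60 °C.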

[2] = folding enthalpy; higher = less favourable; fluorescence melt of hairpins on a sequencing array, two-state fit; settings: sodium 0.088 M
Method in brief: as §1

| Sequence | Tm [1] [°C] | folding enthalpy [2] [kcal/mol] |
| --- | --- | --- |
| GTCAGTCGAAAGACGGAC (((.(((....))).))) | 56.2 | -33.3 |
| GTCAGTGGAAACACCGAC (((.(((....))).))) | 40.4 | -26.9 |
| GTCATAGCGAAAGCTGAC (((..(((....)))))) | 46.6 | -22.8 |
| GTCATCCGAAAGGACGAC (((.(((....))).))) | 49.3 | -36.4 |
| GTCATCGAAAGATCTGAC ((((((....)))..))) | 23.8 | -10.9 |
| GTCATCGAAAGATGAC ((((((....)))))) | 66.2 | -31.2 |
| GTCATCGAAAGATGGAC ((((((....))).))) | 43.9 | -17.6 |
| GTCATCGAAAGATTGAC ((((((....))).))) | 40.7 | -26.9 |
| GTCATGAAAATGAC (((((....))))) | 50.1 | -27.1 |
| GTCATGCGAAAGCAAGAC (((.(((....))).))) | 52.4 | -29.6 |
| GTCATGGGAAACTATGAC (((((.(....).))))) | 45 | -29.1 |
| GTCATTGCGAAAGCAGAC (((..(((....)))))) | 33 | -14.5 |
| GTCATTGGAAACAATGAC (((((((....))))))) | 58.3 | -41.8 |
| GTCCAAGAAATTGGAC ((((((....)))))) | 53 | -26.5 |
| GTCCAAGGAAACTTGAAC ((.((((....)))).)) | 29.2 | -16.9 |
| GTCCAATCGAAAGATGAC (((..(((....)))))) | 29.1 | -13.9 |
| GTCCACGAAAGTGAAGAC ((((((....)))..))) | 40.4 | -23.1 |
| GTCCACGAAAGTGAGGAC ((((((....)))..))) | 46.4 | -21.9 |
| GTCCACGAAAGTGCCGAC ((((((....)))..))) | 31.5 | -12.8 |
| GTCCACGAAAGTGGGAC ((((((....))).))) | 58.3 | -13.6 |
| GTCCACGAAAGTGGGGAC ((((((....)))..))) | 46.4 | -10.4 |
| GTCCACGAAAGTGTTGAC ((((((....)))..))) | 31.6 | -17 |
| GTCCACTCGAAAGAGGAC (((..(((....)))))) | 37.4 | -23 |

| Sequence | Tm [1] [°C] | folding enthalpy [2] [kcal/mol] |
| --- | --- | --- |
| GTCCAGAAATGGAC (((((....))))) | 52.9 | -24.8 |
| GTCCAGCCGAAAGGCGAC (((..(((....)))))) | 40.6 | -9.75 |
| GTCCAGCGAAAGCTAGAC (((.(((....))).))) | 46.4 | -22.1 |
| GTCCAGCGAAAGCTCGAC (((.(((....))).))) | 43.2 | -20.7 |
| GTCCAGCGAAAGCTTGAC (((.(((....))).))) | 49.1 | -26.2 |
| GTCCAGGGAAACCTGAAC ((.((((....)))).)) | 35.9 | -19.5 |
| GTCCAGGGAAACCTGGAC (((((((....))))))) | 68.6 | -33.6 |
| GTCCATGGAAACATGGAC (((((((....))))))) | 63.6 | -41.8 |
| GTCCCAGAAATGGGAC ((((((....)))))) | 64.3 | -33.7 |
| GTCCCAGGAAACCGGGAC (((((.(....).))))) | 53.2 | -34.8 |
| GTCCCAGGAAACTGGGGC (.(((((....))))).) | 57.5 | -40.6 |
| GTCCCCGAAAGGGAAGAC ((((((....)))..))) | 44.5 | -13.5 |
| GTCCCCGAAAGGGCAGAC ((((((....)))..))) | 36.7 | -13 |
| GTCCCCGAAAGGGTCGAC ((((((....)))..))) | 35.4 | -13.6 |
| GTCCGAGAAATCGGAC ((((((....)))))) | 65.9 | -34.5 |
| GTCCGAGGAAACTCGAAC ((.((((....)))).)) | 41.3 | -21.3 |
| GTCCGAGGAAACTTGGGC (.((.((....)).)).) | 41 | -27.9 |
| GTCCGCGAAAGCGCGAC ((((((....))).))) | 56.9 | -20.7 |
| GTCCGCGAAAGCGCTGAC ((((((....)))..))) | 38.2 | -10.6 |
| GTCCGCTCGAAAGAGGAC (((..(((....)))))) | 47.4 | -29 |
| GTCCGGCGAAAGCCCGAC (((.(((....))).))) | 45.2 | -20.1 |
| GTCCGGCGAAAGCCTGAC (((.(((....))).))) | 51.8 | -20.9 |
| GTCCGGGGAAACCTGGGC (.((.((....)).)).) | 48.3 | -29.8 |

| Sequence | Tm [1] [°C] | folding enthalpy [2] [kcal/mol] |
| --- | --- | --- |
| GTCCGGGGAAACTCGGAC (((((.(....).))))) | 58.9 | -40.9 |
| GTCCGGGGAAACTCGGGC (.(((.(....).))).) | 47.8 | -21.4 |
| GTCCGTCGAAAGACCGAC (((.(((....))).))) | 42.8 | -21.5 |
| GTCCGTCGAAAGACTGAC (((.(((....))).))) | 47.8 | -28.3 |
| GTCCGTGGAAACGTGGAC ((((..(....)..)))) | 45.4 | -21.5 |
| GTCCTACGAAAGTAAGAC (((.(((....))).))) | 37 | -27.3 |
| GTCCTAGGAAACCAGGAC (((((.(....).))))) | 45.3 | -28.6 |
| GTCCTCACGAAAGTGGAC (((..(((....)))))) | 43 | -17.2 |
| GTCCTCCGAAAGGAGAC (((.(((....)))))) | 47.5 | -15.9 |
| GTCCTCGAAAGAGTCGAC ((((((....)))..))) | 32.3 | -12.3 |
| GTCCTCGGAAACGAGGGC (.(((((....))))).) | 62.3 | -30.3 |
| GTCCTGAAAAGGAC (((((....))))) | 55.9 | -31 |
| GTCCTGACGAAAGTCGAC (((..(((....)))))) | 29.1 | -10.3 |
| GTCCTGCGAAAGCACGAC (((.(((....))).))) | 42.6 | -21.4 |
| GTCCTGCGAAAGCATGAC (((.(((....))).))) | 49.9 | -26 |
| GTCCTGGGAAACCAGAAC ((.((((....)))).)) | 35.5 | -19.7 |
| GTCCTGGGAAACTAGGAC (((((.(....).))))) | 49.1 | -42.9 |
| GTCCTTGAAAAAGGAC ((((((....)))))) | 56 | -33.2 |
| GTCCTTGGAAACAAAGAC (((.(((....))).))) | 30.4 | -13.3 |
| GTCGAAACGAAAGTTGAC (((..(((....)))))) | 37.2 | -18.5 |
| GTCGAAGGAAACTTCGAC (((((((....))))))) | 62.2 | -48.6 |
| GTCGACGAAAGTCAAGAC ((((((....)))..))) | 43.8 | -20.4 |
| GTCGACGAAAGTCAGAC ((((((....))).))) | 52.3 | -35.2 |

| Sequence | Tm [1] [°C] | folding enthalpy [2] [kcal/mol] |
| --- | --- | --- |
| GTCGACGAAAGTCAGGAC ((((((....)))..))) | 41.7 | -17.6 |
| GTCGACGAAAGTCATGAC ((((((....)))..))) | 40.7 | -15.6 |
| GTCGACGAAAGTCTGGAC ((((((....)))..))) | 39.8 | -16.1 |
| GTCGAGAAATCGAC (((((....))))) | 55.5 | -26.8 |
| GTCGAGGGAAACCCCGAC ((((.((....)).)))) | 52 | -38.9 |
| GTCGAGGGAAACCTTGGC (.(.(((....))).).) | 36 | -21.8 |
| GTCGATCGAAAGATGGAC (((.(((....))).))) | 48.6 | -28.3 |
| GTCGATCGAAAGATTGAC (((.(((....))).))) | 53.6 | -51.8 |
| GTCGATGCGAAAGCAGAC (((..(((....)))))) | 46 | -16.1 |
| GTCGATGGAAACGTTGAC (((.(.(....).).))) | 34.6 | -20.5 |
| GTCGCAGCGAAAGCTGAC (((..(((....)))))) | 37.1 | -9.2 |
| GTCGCAGGAAACTGCGGC (.(((((....))))).) | 64.5 | -32.2 |
| GTCGCCGAAAGGCCAGAC ((((((....)))..))) | 40.7 | -13.5 |
| GTCGCCGAAAGGCCGAC ((((((....))).))) | 60.7 | -18.1 |
| GTCGCCGAAAGGCGCGAC ((((((....)))..))) | 58.4 | -11.3 |
| GTCGCCGAAAGGCGGAC ((((((....))).))) | 58 | -11.2 |
| GTCGCCGAAAGGCGGGAC ((((((....)))..))) | 41 | -6.81 |
| GTCGCCGAAAGGCTGGAC ((((((....)))..))) | 44 | -13.1 |
| GTCGCCGGAAACGGTGGC (.(.(((....))).).) | 52.2 | -25.5 |
| GTCGCCTCGAAAGAGGAC (((..(((....)))))) | 31.3 | -9.5 |
| GTCGCTGGAAACAACGAC ((((.((....)).)))) | 47.1 | -38.5 |
| GTCGCTGGAAACAGCGGC (.(((((....))))).) | 65.6 | -23.4 |

Source: the array DNA melting data of Ke et al. (doi:10.1101/2024.01.08.574731)
